The source made the active and inactive calls. The rule behind the calls is not given here.
Tests used:
[1] = target: T1, von Hippel-Lindau disease tumor suppressor/1-phosphatidylinositol 3-phosphate 5-kinase (Homo sapiens) (UniProt Q9Y2I7+P40337); assay: PROTAC activity at VHL/PIKfyve in human VCaP cells assessed as induction of PIKfyve degradation at 300 nM incubated for 4 hrs followed by culturing in compound-free medium for 72 hrs by immunoblot analysis; assay type: cell-based
In short: (§1)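 VCaP cells treated 4 h, compounds removed, cultured 72 h in compound-free medium; whole cell lysates immunoblotted for PIKfyve, LC3A/B and GAPDH (RIPA lysis, 4–12% Bis-Tris gels, PVDF, ECL).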

[2] = target: T1, von Hippel-Lindau disease tumor suppressor/1-phosphatidylinositol 3-phosphate 5-kinase (Homo sapiens); assay: PROTAC activity at VHL/PIKfyve in human VCaP cells assessed as induction of PIKfyve degradation at 0.1 to 1 uM incubated for 24 hrs by immunoblot analysis; assay type: cell-based; conditions: dose 0.1-1 µM
In short: (§2)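 VCaP cells treated 24 h at 0.1 and 1 µM, with or without pretreatment by 1 µM bortezomib; PIKfyve and GAPDH immunoblotted.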

[3] = target: T1, von Hippel-Lindau disease tumor suppressor/1-phosphatidylinositol 3-phosphate 5-kinase (Homo sapiens); assay: PROTAC activity at VHL/PIKfyve in human VCaP cells assessed as induction of PIKfyve degradation at 0.1 to 0.3 uM incubated for 24 hrs in presence of PIKfyve inhibitor, apilimod by immunoblot analysis; assay type: cell-based; conditions: dose 0.1-0.3 µM
In short: (§3)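 VCaP cells given increasing concentrations of degrader with or without warhead 1 or VHL ligand VL285 for 24 h; immunoblot of PIKfyve and GAPDH.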

[4] = system: VCaP; assay: Inhibition of autophagy in human VCaP cells assessed as increase in LC3A/B expression at 300 nM incubated for 4 hrs followed by culturing in compound-free medium for 72 hrs by immunoblot analysis; assay type: functional, cell-based; in short: as §1
[5] = system: PC-3; assay: Inhibition of autophagy in human PC-3 cells assessed as increase in p62 expression incubated for 24 hrs by immunoblot analysis; assay type: functional, cell-based; conditions: dose 10-3000 nM
In short: (§4)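 22RV1, LNCaP or PC3 cells (5% CO2, 37 °C) exposed to increasing concentrations for 24 h; RIPA lysates with protease/phosphatase inhibitors, 4–12% Bis-Tris SDS-PAGE, PVDF, milk block, immunoblotted for PIKfyve and autophagy markers LC3A/B and p62, ECL detection.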

[6] = target: T1, von Hippel-Lindau disease tumor suppressor/1-phosphatidylinositol 3-phosphate 5-kinase (Homo sapiens); assay: PROTAC activity at VHL/PIKfyve in human LNCaP cells assessed as downregulation of PIKfyve expression at 10 to 3000 nM measured after 24 hrs by immunoblot analysis; assay type: cell-based; conditions: dose 10-3000 nM
In short: (§5)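 22RV1, LNCaP or PC3 cells given increasing concentrations for 24 h; RIPA lysates immunoblotted for PIKfyve with GAPDH loading control, ECL detection.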

[7] = target: T1, von Hippel-Lindau disease tumor suppressor/1-phosphatidylinositol 3-phosphate 5-kinase (Homo sapiens); assay: PROTAC activity at VHL/PIKfyve in human 22RV1 cells assessed as downregulation of PIKfyve expression at 10 to 3000 nM measured after 24 hrs by immunoblot analysis; assay type: cell-based; conditions: dose 10-3000 nM; in short: as §5
[8] = target: T1, von Hippel-Lindau disease tumor suppressor/1-phosphatidylinositol 3-phosphate 5-kinase (Homo sapiens); assay: PROTAC activity at VHL/PIKfyve in human VCaP cells assessed as maximal induction of PIKfyve degradation incubated for 24 hrs by immunoblot analysis relative to control; assay type: cell-based
In short: (§6)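 VCaP cells treated with increasing concentrations for 24 h; PIKfyve and GAPDH immunoblotted; percent remaining PIKfyve plotted to determine DC50 and Dmax.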

[9] = system: LTL-331R; assay: Antitumor activity against human LTL-331R xenografted in CB17 mouse assessed as induction of tumor cell death at 4 to 10 mg/kg, ip for 4 days by TUNEL assay; assay type: functional, organism-based; conditions: dose 4-10 mg/kg, time 4.0 day
In short: (§7)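 LTL-331R prostate cancer PDX; IP once daily for 3 days at 4 or 10 mg/kg in 5% DMSO/95% of 40% hydroxypropyl-β-cyclodextrin (freshly dissolved); tumors collected 24 h after last dose on day 4; whole tumor lysate immunoblotted for PIKfyve, LC3A/B, GAPDH, or TUNEL in situ cell death staining.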

[10] = target: T1, von Hippel-Lindau disease tumor suppressor/1-phosphatidylinositol 3-phosphate 5-kinase (Homo sapiens); assay: PROTAC activity at VHL/PIKfyve in human VCaP cells assessed as induction of PIKfyve degradation incubated for 24 hrs by immunoblot analysis; assay type: cell-based; in short: as §6
[11] = target: T1, von Hippel-Lindau disease tumor suppressor/1-phosphatidylinositol 3-phosphate 5-kinase (Homo sapiens); assay: PROTAC activity at VHL/PIKfyve in human VCaP cells assessed as induction of PIKfyve degradation at 1 uM incubated for 24 hrs by immunoblot analysis; assay type: cell-based
In short: (§8)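 VCaP cells treated 24 h at 0.1 or 1.0 µM; percent PIKfyve degradation determined by immunoblotting.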

[12] = system: DU-145; assay: Induction of massive cytoplasmic vacuolization in human RFP-labeled DU-145 cells at 300 nM incubated for 4 hrs; assay type: functional, cell-based
[13] = target: T1, von Hippel-Lindau disease tumor suppressor/1-phosphatidylinositol 3-phosphate 5-kinase (Homo sapiens); assay: PROTAC activity at VHL/PIKfyve in human VCaP cells assessed as downregulation of PIKfyve expression at 300 nM measured after 4 hrs by TMT-labeled mass spectrometry; assay type: cell-based
In short: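 VCaP cells plated 3×10^6 per well overnight, then DMSO or 300 nM for 4 h; TMT-labeled quantitative global proteomics, mass-spec quantification of PIKfyve and lipid kinases.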

[14] = system: VCaP; assay: Antiproliferative activity against human VCaP cells assessed as inhibition of cell proliferation incubated for 24 hrs followed by culturing in compound-free medium for 2 weeks by crystal violet staining based analysis; assay type: functional
In short: (§9)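 VCaP cells exposed either 24 h then washed and chased 2 weeks in compound-free medium, or continuously for 2 weeks; long-term viability visualized by crystal violet staining; IC50 calculated for each condition.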

[15] = system: LNCaP; assay: Inhibition of autophagy in human LNCaP cells assessed as increase in p62 expression incubated for 24 hrs by immunoblot analysis; assay type: functional, cell-based; conditions: dose 10-3000 nM; in short: as §4
[16] = system: CWR22R; assay: Inhibition of autophagy in human 22Rv1 cells assessed as increase in LC3A/B expression incubated for 24 hrs by immunoblot analysis; assay type: functional, cell-based; conditions: dose 10-3000 nM; in short: as §4
[17] = system: LNCaP; assay: Inhibition of autophagy in human LNCaP cells assessed as increase in LC3A/B expression incubated for 24 hrs by immunoblot analysis; assay type: functional, cell-based; conditions: dose 10-3000 nM; in short: as §4
[18] = system: PC-3; assay: Inhibition of autophagy in human PC-3 cells assessed as increase in LC3A/B expression incubated for 24 hrs by immunoblot analysis; assay type: functional, cell-based; conditions: dose 10-3000 nM; in short: as §4
[19] = target: T1, von Hippel-Lindau disease tumor suppressor/1-phosphatidylinositol 3-phosphate 5-kinase (Homo sapiens); assay: PROTAC activity at VHL/PIKfyve in human VCaP cells assessed as induction of PIKfyve degradation at 0.1 uM incubated for 24 hrs by immunoblot analysis; assay type: cell-based; in short: as §8
[20] = system: VCaP; assay: Antiproliferative activity against human VCaP cells assessed as inhibition of cell proliferation incubated for 4 hrs followed by culturing in compound-free medium for 2 weeks by crystal violet staining based analysis; assay type: functional
In short: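 VCaP cells treated 4 h, compound removed, then cultured 2 weeks in drug-free medium; long-term viability by crystal violet staining.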

[21] = system: DU-145; assay: Induction of massive cytoplasmic vacuolization in human RFP-labeled DU-145 cells incubated for 24 hrs; assay type: functional, cell-based; conditions: dose 100-3000 nM
In short: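 RFP-labeled DU145 cells treated 24 h (300 nM shown); vacuole area per cell quantified from images.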

[22] = system: LTL-331R; assay: Antitumor activity against human LTL-331R xenografted in CB17 mouse assessed as inhibition of tumor cell proliferation at 15 mg/kg, ip at 5 days on and 2 days off regimen for 17 days by digital caliper analysis; assay type: functional, organism-based; conditions: time 17.0 day
In short: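 LTL-331R PDX; once-daily IP dosing, 5 days on/2 days off for 17 days, vehicle 5% DMSO/95% of 40% hydroxypropyl-β-cyclodextrin; tumors measured at least twice weekly by caliper, volume (π/6)(L×W²); vehicle vs treated compared by two-tailed unpaired t test.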

[23] = system: CWR22R; assay: Inhibition of autophagy in human 22Rv1 cells assessed as increase in p62 expression incubated for 24 hrs by immunoblot analysis; assay type: functional, cell-based; conditions: dose 10-3000 nM; in short: as §4
[24] = system: VCaP; assay: Antiproliferative activity against human VCaP cells assessed as inhibition of cell proliferation incubated for 2 weeks by crystal violet staining based analysis; assay type: functional; conditions: 336 h; in short: as §9
[25] = target: T1, von Hippel-Lindau disease tumor suppressor/1-phosphatidylinositol 3-phosphate 5-kinase (Homo sapiens); assay: PROTAC activity at VHL/PIKfyve in human VCaP cells assessed as induction of PIKfyve degradation by measuring half life at 100 nM by immunoblot analysis; assay type: cell-based
[26] = target: T1, von Hippel-Lindau disease tumor suppressor/1-phosphatidylinositol 3-phosphate 5-kinase (Homo sapiens); assay: PROTAC activity at VHL/PIKfyve in human VCaP cells assessed as induction of PIKfyve degradation at 0.1 to 0.3 uM incubated for 24 hrs in presence of VHL ligand, VL285 by immunoblot analysis; assay type: cell-based; conditions: dose 0.1-0.3 µM; in short: as §3
[27] = target: T1, von Hippel-Lindau disease tumor suppressor/1-phosphatidylinositol 3-phosphate 5-kinase (Homo sapiens); assay: PROTAC activity at VHL/PIKfyve in human VCaP cells assessed as induction of PIKfyve degradation at 0.1 to 1 uM incubated for 24 hrs in presence of proteasome inhibitor, bortezomib by immunoblot analysis; assay type: cell-based; conditions: dose 0.1-1 µM; in short: as §2
[28] = system: Mus musculus; assay: In vivo induction of PIKfyve degradation in tumor of LTL-331R-xenografted CB17 mouse assessed as downregulation of PIKfyve expression at 4 to 10 mg/kg, ip for 4 days by western blot analysis; assay type: functional, organism-based; conditions: dose 4-10 mg/kg, time 4.0 day; in short: as §7
[29] = target: T1, von Hippel-Lindau disease tumor suppressor/1-phosphatidylinositol 3-phosphate 5-kinase (Homo sapiens); assay: PROTAC activity at VHL/PIKfyve in human PC-3 cells assessed as downregulation of PIKfyve expression at 10 to 3000 nM measured after 24 hrs by immunoblot analysis; assay type: cell-based; conditions: dose 10-3000 nM; in short: as §5

T1 sequence (P40337 whole entry partner): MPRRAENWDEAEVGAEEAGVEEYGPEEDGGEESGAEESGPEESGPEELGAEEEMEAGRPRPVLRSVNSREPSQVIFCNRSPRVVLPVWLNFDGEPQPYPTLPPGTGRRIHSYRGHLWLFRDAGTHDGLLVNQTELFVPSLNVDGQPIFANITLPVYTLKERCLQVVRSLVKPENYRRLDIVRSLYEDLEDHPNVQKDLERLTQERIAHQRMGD
T1 sequence (Q9Y2I7 2-2098 limits assumed): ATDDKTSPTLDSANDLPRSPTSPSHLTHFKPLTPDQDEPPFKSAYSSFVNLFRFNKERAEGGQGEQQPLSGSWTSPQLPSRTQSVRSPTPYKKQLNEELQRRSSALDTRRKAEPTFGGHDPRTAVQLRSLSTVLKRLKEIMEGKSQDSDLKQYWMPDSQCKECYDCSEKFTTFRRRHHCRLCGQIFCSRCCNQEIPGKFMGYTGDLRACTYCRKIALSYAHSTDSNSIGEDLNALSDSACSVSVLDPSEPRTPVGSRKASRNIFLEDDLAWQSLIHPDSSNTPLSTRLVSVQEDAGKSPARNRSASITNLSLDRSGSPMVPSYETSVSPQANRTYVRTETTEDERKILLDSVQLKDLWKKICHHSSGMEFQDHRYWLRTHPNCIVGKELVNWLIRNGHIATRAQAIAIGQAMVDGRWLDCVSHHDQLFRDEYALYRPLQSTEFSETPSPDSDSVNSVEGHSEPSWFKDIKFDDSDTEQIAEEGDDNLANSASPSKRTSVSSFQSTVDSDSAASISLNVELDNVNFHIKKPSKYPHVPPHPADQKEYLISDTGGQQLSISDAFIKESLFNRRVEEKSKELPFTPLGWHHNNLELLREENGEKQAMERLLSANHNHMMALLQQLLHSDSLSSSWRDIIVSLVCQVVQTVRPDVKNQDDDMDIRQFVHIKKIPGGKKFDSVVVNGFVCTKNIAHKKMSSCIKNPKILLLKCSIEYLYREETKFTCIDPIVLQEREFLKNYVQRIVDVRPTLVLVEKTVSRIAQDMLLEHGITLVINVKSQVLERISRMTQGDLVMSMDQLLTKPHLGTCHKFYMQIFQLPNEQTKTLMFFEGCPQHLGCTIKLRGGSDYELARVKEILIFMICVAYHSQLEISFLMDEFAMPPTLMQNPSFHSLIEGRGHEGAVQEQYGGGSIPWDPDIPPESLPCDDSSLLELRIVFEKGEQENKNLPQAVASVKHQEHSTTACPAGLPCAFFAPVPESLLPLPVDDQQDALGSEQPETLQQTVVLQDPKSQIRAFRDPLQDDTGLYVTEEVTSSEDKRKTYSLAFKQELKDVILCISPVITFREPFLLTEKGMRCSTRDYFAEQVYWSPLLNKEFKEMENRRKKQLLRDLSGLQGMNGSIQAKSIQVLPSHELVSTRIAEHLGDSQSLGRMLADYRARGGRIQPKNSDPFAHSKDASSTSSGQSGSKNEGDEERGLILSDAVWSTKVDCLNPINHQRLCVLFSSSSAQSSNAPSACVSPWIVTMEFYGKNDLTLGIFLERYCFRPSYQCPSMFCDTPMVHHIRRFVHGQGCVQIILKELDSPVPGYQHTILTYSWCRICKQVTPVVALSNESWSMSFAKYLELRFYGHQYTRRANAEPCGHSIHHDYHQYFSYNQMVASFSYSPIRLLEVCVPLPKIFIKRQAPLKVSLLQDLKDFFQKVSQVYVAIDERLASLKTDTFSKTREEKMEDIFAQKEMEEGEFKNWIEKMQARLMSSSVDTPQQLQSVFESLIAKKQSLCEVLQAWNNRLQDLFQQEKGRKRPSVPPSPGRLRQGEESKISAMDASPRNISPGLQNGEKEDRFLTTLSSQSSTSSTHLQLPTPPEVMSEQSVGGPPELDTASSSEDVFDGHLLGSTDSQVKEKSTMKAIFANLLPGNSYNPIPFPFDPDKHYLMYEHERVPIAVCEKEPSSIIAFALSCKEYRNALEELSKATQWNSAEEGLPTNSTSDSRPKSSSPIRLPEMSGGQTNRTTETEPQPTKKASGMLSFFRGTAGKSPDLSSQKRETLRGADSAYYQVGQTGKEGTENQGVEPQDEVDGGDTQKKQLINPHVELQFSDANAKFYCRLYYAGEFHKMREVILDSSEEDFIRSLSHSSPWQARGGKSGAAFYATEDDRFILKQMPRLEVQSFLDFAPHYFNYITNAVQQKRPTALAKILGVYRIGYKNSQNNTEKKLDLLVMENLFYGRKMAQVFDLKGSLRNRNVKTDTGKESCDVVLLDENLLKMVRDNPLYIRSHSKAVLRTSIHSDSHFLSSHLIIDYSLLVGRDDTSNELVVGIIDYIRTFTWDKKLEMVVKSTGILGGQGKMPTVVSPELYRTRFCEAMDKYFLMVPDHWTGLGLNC

Cc1cccc(/C=N/Nc2cc(N3CCOCC3)nc(OCCc3ccc(NC(=O)CCCCC(=O)N[C@H](C(=O)N4C[C@H](O)C[C@H]4C(=O)NCc4ccc(-c5scnc5C)cc4)C(C)(C)C)cc3)n2)c1
Activity [1]: Active
Activity [2]: Active
Activity [3]: inactive
inhibition [4]: Active
inhibition [5]: Dose-Dependent Effect
Activity [6]: Active
Activity [7]: Active
Activity [8]: 97.9%
Activity [9]: Active
Activity [10]: Dose-Dependent Effect
Activity [11]: 91%
Activity [12]: Active
Activity [13]: Active
IC50 [14]: 522 nM
inhibition [15]: Dose-Dependent Effect
inhibition [16]: Dose-Dependent Effect
inhibition [17]: Dose-Dependent Effect
inhibition [18]: Dose-Dependent Effect
Activity [19]: 97%
IC50 [20]: 1200 nM
Activity [21]: Dose-Dependent Effect
Activity [22]: Active
inhibition [23]: Dose-Dependent Effect
IC50 [24]: 55.9 nM
T1/2 [25]: 1.5 h
Activity [26]: inactive
Activity [27]: inactive
Activity [28]: Active
Activity [29]: Active
